In the library only some 2.6% were active in any assay of this set; here they are far more common.
ARFGAP1 inh = inhibits rat ARF GTPase activating protein 1; Arfgap1-stimulated ARF1 GTP hydrolysis, GDP FP detection; inhibition, % at 16.5 µM; 0.26% of 360,000 active;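 active means inhibition above a per-plate limit, mean inhibition of low control wells plus 3 SD, cut at about 25% in these data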;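 further: 0% = DMSO wells with enzyme and 100% = wells lacking Arfgap1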
Target sequence (Q62848 1-136 limits assumed): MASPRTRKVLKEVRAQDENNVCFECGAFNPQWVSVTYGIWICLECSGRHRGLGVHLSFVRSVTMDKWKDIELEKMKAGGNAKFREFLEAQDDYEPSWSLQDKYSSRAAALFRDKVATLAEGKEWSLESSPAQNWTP
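Material – truncated rat Arfgap1 GAP domain · Buffer or medium – HEPES-based buffer, pH 7.5 · Reagent – human ARF1(Δ1-17)-GTP substrate · Dosing – 16.5 µM single point, 1.26% DMSO · Schedule – GTP hydrolysis reaction 2 h at 25 °C · Technique – GDP detection by fluorescence polarization · Benchmarks – No-Arfgap1 wells (100%) versus DMSO full-reaction wells (0%) · Repeats – single replicate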
VIM-2 inh = inhibitors of Pseudomonas aeruginosa VIM-2 metallo-beta-lactamase; purified VIM-2, nitrocefin hydrolysis, epi-absorbance fluorescence; 0.89% of 290,000 active; inhibition, % at 5.6 µM;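 active means inhibition above the mean of all tested compounds plus 3 SD, cutoff set per screening run, cut at about 7.5% in these data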;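 further: red hydrolysis product quenches plate fluorescence so inhibitors raise well fluorescence; 0% = enzyme with DMSO and 100% = DMSO without enzyme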
IMP-1 inh = blocks Pseudomonas aeruginosa IMP-1 metallo-beta-lactamase. inhibition, % at 5.6 µM. 0.45% of 290,000 active. purified IMP-1, nitrocefin hydrolysis, epi-absorbance fluorescence. AID 1556;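 active means inhibition above the mean plus 3 SD of all compounds in the same screening run, cut at about 4.5% in these data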;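 further: 0% = IMP-1 with DMSO and 100% = DMSO wells lacking enzyme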
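Material – recombinant IMP-1 enzyme, purified · Amount – IMP-1 0.2 nM before substrate addition · Medium – HEPES buffer pH 7.1 with ZnSO4 and Brij 35 · Timing – 25 °C, 15 min preincubation, 25 min reaction · Measured by – plate fluorescence quenching by hydrolysis product, ex 480/em 530 nm · Read-out – percent enzyme inhibition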
Calb FLC = affects C. albicans growth with fluconazole; growth inhibition, % (test concentration not listed); 0.57% of 300,000 active; AID 1979; C. albicans CaCi-2 + fluconazole, Alamar Blue growth, 48 h;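 active means growth inhibition above about 58% in most replicates, limit read from the data, passing the limit was not always enough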;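 further: all wells also contain fluconazole at 8 µg/ml as a sub-toxic cotreatment; 0% = median of DMSO wells and 100% = median of geldanamycin control wells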
PHOSPHO1 block = blocks human PHOSPHO1 phosphatase activity; 1.1% of 290,000 active; inhibition, % at 13.3 µM; AID 1565; Q8TCT1; recombinant PHOSPHO1, absorbance phosphatase assay; in the data active means inhibition above about 60%
ASAP1 GAP inh = blocks human ASAP1-stimulated Arf1 GTP hydrolysis; 0.19% of 360,000 active; inhibition, % at 16.5 µM; GDP FP detection; in the data active means inhibition above about 25%;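 further: 0% = vehicle with enzyme and substrate and 100% = no enzyme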
Target sequence (Q9ULH1 325-724 limits assumed): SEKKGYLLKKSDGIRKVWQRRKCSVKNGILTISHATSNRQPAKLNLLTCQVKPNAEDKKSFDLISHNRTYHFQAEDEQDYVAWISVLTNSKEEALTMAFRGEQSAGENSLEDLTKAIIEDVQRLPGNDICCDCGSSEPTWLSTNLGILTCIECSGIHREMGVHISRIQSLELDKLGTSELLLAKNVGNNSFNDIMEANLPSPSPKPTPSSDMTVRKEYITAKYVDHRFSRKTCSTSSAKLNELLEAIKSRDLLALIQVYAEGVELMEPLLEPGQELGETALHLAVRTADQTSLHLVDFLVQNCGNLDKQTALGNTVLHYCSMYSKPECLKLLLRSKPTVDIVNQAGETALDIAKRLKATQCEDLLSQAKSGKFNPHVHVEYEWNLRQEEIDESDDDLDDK
* hit, by the source's call; ? = inconclusive; / = no result shown.

SMILES	ARFGAP1 inh	VIM-2 inh	IMP-1 inh	Calb FLC	PHOSPHO1 block	ASAP1 GAP inh
CC1CCN(S(=O)(=O)c2ccc(C(=O)N3CCN(c4ccccc4F)CC3)cc2)CC1	-1	-2	0	15	60*	-1
CCCOc1ccc(C(=O)NNC(=S)NC(C)=O)cc1	4	-2	-4	102*	24	-4
O=[N+]([O-])c1cc(Cl)c2cccnc2c1O	3	-3	-6	102*	42	1
Nc1ccn([C@@H]2O[C@H](CNCc3cccc(OC4CCCC4)c3)[C@@H](O)[C@H]2O)c(=O)n1	-1	/	/	/	/	8
CCOC(=O)C1CCCN(S(=O)(=O)c2ccc3c(c2)CC(C)N3C(=O)C2CC2)C1 (configuration not stated)	6	-2	-1	0	36	4
CC/C(=N\NC(=S)Nc1cccc(C)c1)c1ccccc1	-13	-2	-3	5	-3	21
Cc1cccc(C(=O)NC(=S)NNC(=O)c2cccs2)c1	0	-7	-4	51	88*	2
Brc1cccc(CN2CCN(c3ncc(Cc4ccccc4)cn3)CC2)n1	3	/	/	/	/	5
O=C(N/N=C/c1cc([N+](=O)[O-])ccc1O)C1CC1	-1	-7	-3	23	2	-11
O=C(Nc1nnc(-c2ccc3c(c2)CCCC3)o1)c1ccc(Cl)cc1Cl	-2	-1	-5	85*	-18	0
COc1ccc(C(C)(O)c2nc(-c3ccc(OC)nc3)cs2)cc1 (configuration not stated)	0	/	/	/	/	18
OCc1nnc2c3ccccc3c(-c3ccccc3)nn12	1	11*	2	-3	12	12
CCCCNC(=O)CS(=O)Cc1nc(-c2cccs2)oc1C (configuration not stated)	1	-1	6.1*	2	17	-15
CC(C)OP(=O)(c1ccc(N(C)C)cc1)C(O)c1ccc(C(C)C)cc1 (configuration not stated)	4	-2	-1	4	/	-7
C[C@H]1CNC(=O)c2c(C(=O)N3CCN(c4ccccc4)CC3)ncn21	-6	/	/	/	/	0
O=C(N[C@H](c1cccc(Br)c1)[C@@H]1CCCC=C1c1ccccc1)C(F)(F)F	5	/	/	/	/	2
O=[N+]([O-])c1ccc(NN=Cc2cccc3ccccc23)cc1	4	/	/	/	/	12
Cc1cc(C(F)(F)F)nn1Cc1n[nH]c(=S)n1-c1ccc(Cl)cc1	-16	-5	-3	?	102*	-7
O=C(O)c1cccc(Nc2nc(-c3cc4ccccc4oc3=O)cs2)c1	2	1	6.2*	6	34	8
CN=C(c1ccco1)n1c(=S)nc(-c2ccco2)n(C)c1=S	12	-3	0	10	89*	-16
O=C(NCCc1nc2ccccc2[nH]1)c1ccc(Cl)c([N+](=O)[O-])c1	0	-4	-3	-4	-2	0
COC(CN(C)C(=O)c1ccc2c(c1)NC(=O)c1ccccc1S2)OC	0	-3	-4	120*	42	7
COc1ccc(CNC(=O)c2c(N)[nH]c(C(=O)c3ccccc3)c2-c2ccc3ccccc3c2)cc1OC	-5	/	/	/	/	7
O=C(c1ccccc1Cl)N1CCSCCS1(=O)=O	5	/	/	/	/	1
COc1ccc(N(CC(=O)Nc2ccc(C(N)=O)cc2)S(=O)(=O)c2ccc(C)c([N+](=O)[O-])c2)cc1	13	-1	-2	2	5	-6
SMILES	ARFGAP1 inh	VIM-2 inh	IMP-1 inh	Calb FLC	PHOSPHO1 block	ASAP1 GAP inh
O=C(C(=O)N1CCC(CNS(=O)(=O)Cc2ccccc2)CC1)c1cccs1	-3	/	/	/	/	-5
O=c1cc(CSc2ccc(Cl)cc2)nc(-c2ccccn2)[nH]1	-5	-3	-2	112*	/	-13
CC(C)NC(=O)OC[C@H]1O[C@H](C#Cc2ccc(C(C)(C)C)cc2)C=C[C@H]1O	11	/	/	/	/	-12
C[C@H](O)[C@@H]1C(=O)N2CCc3c([nH]c4cccc(-c5ccccc5)c34)[C@@H]2C[C@@H]1N(C)C(=O)C1CCCCC1	0	/	/	/	/	-7
CC(=O)C1=C(C)NC(SCC(=O)c2ccc(Cl)c(Cl)c2)=C(C#N)C1c1ccco1 (configuration not stated)	3	0	-3	7	76*	-14
O=c1c2c(nc3c(-c4cccc(Br)c4)c[nH]n13)CCCC2	5	-4	-3	-4	62*	-18
COC(=O)C1=C(C)N(Cc2ccc(C(F)(F)F)cc2)C(=NCC2CC2)NC1c1ccccc1 (configuration not stated)	5	/	/	/	/	7
CCC1(C)Cc2c(sc3nc(SCC(=O)c4ccccc4)[nH]c(=O)c23)CO1 (configuration not stated)	-2	-2	-3	0	8	-1
O=C(OCc1cc(=O)n2cc(Br)ccc2n1)C1COc2ccccc2O1 (configuration not stated)	0	1	-3	-2	24	0
COc1ccccc1Nc1nc2c(s1)CCC2	1	1	-1	-25	76*	-16
Cc1nc2ccccn2c1-c1csc(Nc2cccc(O)c2)n1	15	11*	-3	23	28	-12
O=C(CN1C(=O)/C(=C\C=C\c2ccccc2)SC1=S)Nc1ccc(F)cc1	10	0	0	1	-39	15
COc1ccc(-c2cc(C3CC3)nc(N)c2C#N)cc1	-18	8.8*	-1	0	23	1
CCc1ccc(NC(=S)N2CCCCCCC2)cc1	2	1	-1	-22	68*	7
CC(C)[C@H](NC(=O)c1ccc(Cl)cc1)C(=O)Nc1cccc(S(=O)(=O)N2CCOCC2)c1	0	/	/	/	/	-3
O=C(O)c1ccc(COc2ccc(/C=N/NC(=O)c3cccs3)cc2)cc1	/	-2	-3	-5	77*	/
Cc1ccccc1Nc1nc(-c2sc(NC(=O)c3ccccc3)nc2C)cs1	/	0	-2	-1	69*	/
O=C(Nc1scc(-c2cccs2)c1C(=O)O)c1cccs1	1	3	15*	-15	-23	-3
C=CCn1c(OCc2ccccc2)n[nH]c1=S	-3	1	-2	0	-91	-2
O=C(OCCN1CCOCC1)c1ccccc1	3	1	2	-2	29	0
O=c1c(Cl)c(O)c2cccc3c4ccccc4n1c23	7	9.4*	0	-2	-3	16
Cc1cc(=O)c2c(ccc3c(=O)cc(C)[nH]c32)[nH]1	-3	/	/	/	/	5
O=C1/C(=C/c2cccnc2)CCc2c1[nH]c1ccccc21	21	1	-1	76*	23	1
O=C(COc1ccc2c3c(c(=O)oc2c1)CCC3)N1CCN(c2ccc(F)cc2)CC1	18	9.1*	-2	13	15	0
O=C(Nc1ccc(NC(=O)C2CCCCC2)nc1)c1ccccn1	3	-3	-3	-5	63*	4
